Results: article PMC4299864 (Chirality, 2013)

Legend:
Assay type in all cases: cell-based
human FPR1 = biological target: T1, human FPR1 (Homo sapiens, UniProt P21462); assay: Ca2+ mobilization in HL-60 cells transfected with FPR1; conditions: HL-60-FPR1 cells; for Ca2+ Mobilization Efficacy, FPR1: percent of the response induced by 5 nM fMLF; for EC50: read-out: Ca2+ Mobilization EC50, FPR1, mean of three independent experiments, N.A. = no activity, limits efficacy > 20 % and EC50 < 50 μM
T1 sequence (P21462 1-350): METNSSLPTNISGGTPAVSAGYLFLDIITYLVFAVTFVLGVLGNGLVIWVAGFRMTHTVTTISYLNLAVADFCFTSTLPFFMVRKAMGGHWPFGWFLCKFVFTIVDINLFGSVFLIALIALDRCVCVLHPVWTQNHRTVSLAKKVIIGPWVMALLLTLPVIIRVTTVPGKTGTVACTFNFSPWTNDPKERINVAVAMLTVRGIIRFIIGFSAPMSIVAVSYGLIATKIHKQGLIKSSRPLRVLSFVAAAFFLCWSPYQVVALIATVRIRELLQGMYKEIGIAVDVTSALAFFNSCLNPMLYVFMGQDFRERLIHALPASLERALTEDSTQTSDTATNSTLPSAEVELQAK
Method in brief: (§1)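 Stably transfected HL-60 cells were grown in RPMI 1640 with 10% heat-inactivated FCS, 10 mM HEPES and G418 (1 mg/mL). Cells were loaded with Fluo-4 AM (1.25 μg/mL final) for 30 min at 37 °C in the dark, then resuspended in HBSS with Ca²⁺/Mg²⁺ at 2 × 10⁵ cells/well. Fluorescence (ex 485/em 538 nm) was read every 5 s for 240 s at room temperature after compound addition. Peak change over baseline was set against 5 nM fMLF (FPR1) or 5 nM WKYMVm (FPR2, FPR3) as 100%. Curves had 5–6 points, from three independent experiments.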

human FPR2 = biological target: T2, human FPR2 (Homo sapiens, UniProt P25090); assay: Ca2+ mobilization in HL-60 cells transfected with FPR2; conditions: HL-60-FPR2 cells; for Ca2+ Mobilization Efficacy, FPR2: percent of the response induced by 5 nM WKYMVm; for EC50: read-out: Ca2+ Mobilization EC50, FPR2, mean of three independent experiments, N.A. = no activity, limits efficacy > 20 % and EC50 < 50 μM
T2 sequence (P25090 1-351): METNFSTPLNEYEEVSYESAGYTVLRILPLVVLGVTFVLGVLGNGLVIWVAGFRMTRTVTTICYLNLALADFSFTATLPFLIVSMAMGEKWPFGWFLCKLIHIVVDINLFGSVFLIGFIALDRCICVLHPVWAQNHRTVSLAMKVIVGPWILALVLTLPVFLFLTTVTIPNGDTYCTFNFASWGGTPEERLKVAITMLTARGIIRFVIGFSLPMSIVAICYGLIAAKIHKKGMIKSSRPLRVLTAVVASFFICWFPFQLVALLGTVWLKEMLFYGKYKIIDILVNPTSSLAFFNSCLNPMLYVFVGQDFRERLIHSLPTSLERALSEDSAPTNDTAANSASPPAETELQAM
Method in brief: as §1

human FPR3 = biological target: T3, human FPR3 (Homo sapiens, UniProt P25089); assay: Ca2+ mobilization in HL-60 cells transfected with FPR3; conditions: HL-60-FPR3 cells; for Ca2+ Mobilization Efficacy, FPR3: percent of the response induced by 5 nM WKYMVm; for EC50: read-out: Ca2+ Mobilization EC50, FPR3, mean of three independent experiments, N.A. = no activity, limits efficacy > 20 % and EC50 < 50 μM
T3 sequence (P25089 1-353): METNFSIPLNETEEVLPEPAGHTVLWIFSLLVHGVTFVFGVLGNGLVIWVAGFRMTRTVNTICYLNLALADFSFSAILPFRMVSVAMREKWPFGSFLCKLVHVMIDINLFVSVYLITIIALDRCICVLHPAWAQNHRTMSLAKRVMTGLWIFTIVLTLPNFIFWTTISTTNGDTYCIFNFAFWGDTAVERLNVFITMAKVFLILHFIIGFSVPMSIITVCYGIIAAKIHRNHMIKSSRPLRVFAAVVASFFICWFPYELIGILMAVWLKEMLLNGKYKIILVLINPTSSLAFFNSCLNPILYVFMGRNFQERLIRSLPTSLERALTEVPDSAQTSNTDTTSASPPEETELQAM
Method in brief: as §1

Row | SMILES | Ca2+ Mobilization Efficacy, FPR1 (human FPR1) [%] | EC50 (human FPR1) [µM] | Ca2+ Mobilization Efficacy, FPR2 (human FPR2) [%] | EC50 (human FPR2) [µM] | Ca2+ Mobilization Efficacy, FPR3 (human FPR3) [%] | EC50 (human FPR3) [µM]
1 | CC1CC(c2ccccc2)=NN(CC(=O)Nc2ccc(Br)cc2)C1=O (racemic) [(±)-4a, (±)-N-(4-Bromophenyl)-2-[5-methyl-6-oxo-3-phenyl-5,6-dihydropyridazin-1(4H)-yl]acetamide] | 55 | 23.5 | 65 | 7 | – | –
2 | Cc1cc(-c2ccccc2)nn(CC(=O)Nc2ccc(Br)cc2)c1=O [8a, N-(4-Bromophenyl)-2-[5-methyl-6-oxo-3-phenylpyridazin-1(6H)-yl]acetamide] | 50 | – | 45 | – | – | –
3 | C[C@@H]1CC(c2ccccc2)=NN(CC(=O)Nc2ccc(Br)cc2)C1=O [R-(+)-4a, R-(+)-N-(4-Bromophenyl)-2-[5-methyl-6-oxo-3-phenyl-5,6-dihydropyridazin-1(4H)-yl] acetamide] | 80 | 24.4 | 85 | 10 | 40 | 7.1
4 | C[C@H]1CC(c2ccccc2)=NN(CC(=O)Nc2ccc(Br)cc2)C1=O [S-(-)-4a, S-(-)-N-(4-Bromophenyl)-2-[5-methyl-6-oxo-3-phenyl-5,6-dihydropyridazin-1(4H)-yl] acetamide] | 75 | 19.5 | 95 | 10.7 | 40 | 8.3
